Bioassay records as filed in PubChem.
Shown are actives, neighbours in structure and some others; about 1.7% of the full set was active somewhere.
DNMT1 inh – inhibitors of human DNMT1; P26358; DNMT1 molecular beacon, Hinp1I cleavage, fluorescence; inhibition (reported as % activation of signal), % at 10 µM; 360,000 compounds, 0.83% hits; in the data active = inhibition above about 50%
Target sequence (P26358 504-1616 limits assumed): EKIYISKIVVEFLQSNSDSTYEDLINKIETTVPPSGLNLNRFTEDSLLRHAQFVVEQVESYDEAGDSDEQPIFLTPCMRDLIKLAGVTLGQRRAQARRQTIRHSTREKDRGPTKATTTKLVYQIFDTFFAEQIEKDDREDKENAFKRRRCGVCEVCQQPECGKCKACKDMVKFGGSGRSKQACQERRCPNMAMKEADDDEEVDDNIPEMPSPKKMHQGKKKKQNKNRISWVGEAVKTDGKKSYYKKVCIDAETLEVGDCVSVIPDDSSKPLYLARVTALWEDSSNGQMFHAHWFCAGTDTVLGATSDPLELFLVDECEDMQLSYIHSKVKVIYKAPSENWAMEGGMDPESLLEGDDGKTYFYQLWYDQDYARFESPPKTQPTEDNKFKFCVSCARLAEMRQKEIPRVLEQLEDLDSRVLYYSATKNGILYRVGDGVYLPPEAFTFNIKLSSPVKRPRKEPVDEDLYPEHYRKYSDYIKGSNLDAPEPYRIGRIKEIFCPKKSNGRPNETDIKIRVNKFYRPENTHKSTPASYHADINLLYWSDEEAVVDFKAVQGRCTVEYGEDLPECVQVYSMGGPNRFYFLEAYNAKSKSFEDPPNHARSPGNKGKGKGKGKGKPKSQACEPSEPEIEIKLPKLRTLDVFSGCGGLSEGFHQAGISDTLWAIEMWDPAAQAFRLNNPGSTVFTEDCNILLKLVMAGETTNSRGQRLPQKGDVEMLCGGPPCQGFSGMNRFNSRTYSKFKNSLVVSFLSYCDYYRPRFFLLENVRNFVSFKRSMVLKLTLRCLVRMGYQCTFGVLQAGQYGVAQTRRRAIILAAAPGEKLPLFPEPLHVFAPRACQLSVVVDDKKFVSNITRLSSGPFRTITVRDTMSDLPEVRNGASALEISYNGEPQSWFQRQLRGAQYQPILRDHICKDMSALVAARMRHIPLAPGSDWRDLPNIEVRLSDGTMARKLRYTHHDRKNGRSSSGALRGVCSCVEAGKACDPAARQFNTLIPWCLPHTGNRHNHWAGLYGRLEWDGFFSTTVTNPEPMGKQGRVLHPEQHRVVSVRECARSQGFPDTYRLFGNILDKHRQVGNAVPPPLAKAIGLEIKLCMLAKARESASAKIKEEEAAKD
Scp1 inh – blocks human Scp-1 phosphatase activity; Q9GZU7; Recombinant Scp1, phosphopeptide, malachite green phosphate absorbance; inhibition, % at 20 µM; 340,000 compounds, 0.88% hits;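 active = inhibition above about 50% at 20 µM, limit read from the data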;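 also: plate controls were DMSO wells with enzyme for no effect and wells lacking enzyme for full effect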
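Test system – truncated SCP-1 phosphatase (76-261aa) · Reagent – Phosphorylated 17-residue peptide substrate · Incubation – 45 min room-temperature reaction, 5 min colour, 30 min stabiliser · Detection – colorimetric phosphate reagent with accelerator and stabiliser, absorbance at 630 nm · Measure – % inhibition at 20 µM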
SUMO1 PPI mod – SUMO1-SIM interaction modulation; P63165; AID 602429; 360,000 compounds, 0.33% hits; SUMO1 binding to a labelled peptide, TR-FRET, 1 h; inhibition, % at 20 µM; in the data active = inhibition above about 37%
LMPTP inh – blocks human LMPTP phosphatase; P24666; recombinant LMPTP-A, OMFP fluorogenic substrate, fluorescence intensity; inhibition, % at 20 µM; 360,000 compounds, 0.22% hits; AID 651560;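 active = compounds that cut the enzyme signal by at least half of the control window in the single-dose screen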;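 also: plate controls were DMSO wells with enzyme plus substrate for no effect and substrate without enzyme for full effect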
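material = LMPTP-A | quantity = 0.625 nM enzyme | reagent = OMFP substrate, 400 µM final | buffer or medium = Bis-Tris pH 6.0, DTT, detergent | detection = endpoint fluorescence intensity from OMFP dephosphorylation | dosing = single 20 µM dose | read-out basis = % inhibition relative to no-enzyme and uninhibited control wells | control set = no-enzyme and uninhibited controls | timing = 50 min at room temperature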
STEP inh – STEP (human) phosphatase inhibition; P54829; recombinant STEP, OMFP fluorogenic substrate, fluorescence; inhibition, % at 20 µM; 360,000 compounds, 0.25% hits;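 active = inhibition at 20 µM, scaled per plate between control wells, above about 37%, limit read from the data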;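 also: 0% = DMSO with enzyme and substrate and 100% = substrate only without enzyme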
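Also added – OMFP at 25 µM · Test system – STEP tyrosine phosphatase · Technique – FITC-channel fluorescence of OMFP product · Schedule – 20 min at room temperature, dark · Evaluation – control-normalized % inhibition with plate pattern correction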
* = called active by the depositor; x = no result given; + = active, no number.

SMILES	DNMT1 inh	Scp1 inh	SUMO1 PPI mod	LMPTP inh	STEP inh
CS(=O)(=O)c1ccc2c(c1)sc1nc(=O)c(/C=C3/C=CC(=O)C(O)=C3)c(N)n12	11	71*	-3	30	12
N#C/C(=C\c1ccc(O)c(O)c1)C(=O)Nc1cccc2ncccc12	16	28	7	66*	0
Cc1cccc(NCc2ccc(N(C)C)cc2)n1	60*	-5	-1	0	-2
O=C(CCCc1nc2ccccc2s1)Nc1ccc(N2CCOCC2)cc1	0	-8	1	-1	3
CCCCCCCCn1c2c(c(=N)c3ccccc31)CCC2	5	-3	-4	6	10
Cc1ccc(N2C(=S)SC3CS(=O)(=O)CC32)cc1 (centres undefined)	-1	-5	47*	1	1
CC(C)c1nc2sc3c(=O)[nH]cnc3c2c2c1CCC2	-4	0	29	-1	-2
Cc1cccc(C(=O)OCC(=O)c2ccc3c(c2)NC(=O)CO3)c1	-13	-13	-9	0	-1
Cc1c2cc(O)c(=O)cc-2oc2cc(O)c(O)cc12	186*	71*	23	80*	-54
CC(C)OCP(=O)(c1ccccc1)c1ccccc1	4	-4	51*	-1	-1
C=CCc1cccc2cc(C(=O)NCc3cccnc3)c(=O)oc12	2	-4	-19	52*	1
C/C(N)=C(/C#N)C(=O)CSc1nnc(Nc2c(C)cccc2C)s1	26	70*	11	10	1
Brc1ccc2nc(-c3ccco3)c(CC3CCCCC3)n2c1	69*	x	23	19	4
CCN(CC)CCNc1ccc(C)c2sc3ccc(O)cc3c(=O)c12	54*	12	-26	0	3
O=C(N=Nc1c(O)[nH]c2ccccc12)c1cc(-c2cccs2)[nH]n1	11	7	60*	39	13
CN(C)c1ccc(C#Cc2ccc3cc(CCO)oc(=O)c3c2)cc1	42	38	-14	68*	97*
CCOc1ccccc1-c1c2cc(O)c(=O)cc-2oc2cc(O)c(O)cc12	+	33	-19	66*	-310
CN(CC1COc2ccccc2O1)C(=O)CCNS(=O)(=O)c1ccc(F)c(Cl)c1 (centres undefined)	-3	x	2	0	-5
CCOC(=O)/C=c1\s/c(=C\c2ccc(-c3ccccc3)cc2)c(=O)n1CC(=O)NCc1ccc2c(c1)OCO2	-5	-2	-2	3	5
O=C(NCc1ccco1)c1cccc(-c2cncc3nccn23)c1	1	x	-12	-1	-1
CC1(c2nnnn2-c2ccc3c(c2)OCCO3)CCC(=O)N1CCc1ccc(O)cc1 (centres undefined)	x	x	-1	-2	x
Cc1ccc(-c2cc(C#N)c(=O)n(Cc3c(Cl)cccc3Cl)c2)cc1	8	-3	42*	0	-3
COc1cccc2cc(C(=O)NC(C)c3ccccc3)c(=O)oc12 (centres undefined)	-2	-8	-30	0	-2
Cn1c(-c2ccccc2)c(Sc2ccccc2)c2cc(-c3ccc4cc[nH]c4c3)ccc21	x	x	-5	2	x
COc1cc(/C=C/CN2CCN(CCC(C)C)C(CCO)C2)ccc1O (centres undefined)	-1	-3	-4	0	1
SMILES	DNMT1 inh	Scp1 inh	SUMO1 PPI mod	LMPTP inh	STEP inh
Nc1c(/C=C2/C=CC(=O)C(O)=C2)c(=O)nc2sc(CC(=O)N3CCCCC3)nn12	81*	72*	45*	65*	13
COc1cc(/C=C2/C(C)=C(C#N)c3nc(N)c(C#N)c(C)c32)ccc1OCC(=O)O	x	9	x	x	x
COC1=CC(=NCl)C=CC1=NCl	43	x	16	36	7
O=P(O)(c1ccccc1)c1ccccc1O	-1	-4	2	-1	-3
CC(=O)Nc1ccc(C=NNc2nnc(NN=Cc3ccc(NC(C)=O)cc3)c3ccccc23)cc1	-31	1	40*	3	19
COc1cc(NC(=O)CSc2ncnc3sc4c(c23)CCCC4)c(C(=O)O)cc1OC	1	-4	9	-2	96*
CCn1cc(C(=O)NCC(OC)OC)c(=O)c2cc(S(=O)(=O)N(C)C3CCCCC3)ccc21	1	-3	0	0	-1
Cc1cc(=O)n2[nH]c(Nc3cccc(Cl)c3)nc2n1	0	-8	7	-1	1
CC(C)(C)c1cc(-c2csc(Nc3ccccc3)[n+]2Cc2ccc(C(=O)O)cc2)cc(C(C)(C)C)c1O	19	17	42*	1	12
CCCN(C(=O)c1cc(-c2ccco2)nc2ccccc12)c1c(N)n(Cc2ccccc2)c(=O)[nH]c1=O	38	74*	0	13	6
COc1cc(/C=C2\C(=O)N(c3ccc(S(N)(=O)=O)cc3)N=C2C)ccc1OC(=O)c1ccco1	16	25	45*	35	27
Cc1cc(NS(=O)(=O)c2ccc(Nc3nc(-c4sc(N)nc4C)cs3)cc2)no1	86*	23	51*	12	2
CCc1ccc(CNC(=O)Cc2ccc(NC(=O)C3=C(C)OCCS3)cc2)cc1	48	85*	2	6	2
COc1ccccc1NS(=O)(=O)c1cccc(C(=O)N/N=C/c2ccc3c(c2)OCCO3)c1	-5	2	2	1	1
Cc1cccc(N2CCN(C(=O)c3cccc(S(=O)(=O)N4CCOCC4)c3)CC2)c1C	0	-3	-1	0	-1
Cc1ccc(-n2nc3c(c2NC(=O)CC(C)C)CS(=O)(=O)C3)c(C)c1	1	0	2	-1	-4
CCOC(=O)/C(C#N)=C/c1cccn1-c1ccc(Cl)cc1	-1	-14	-1	5	2
CCCOc1cccc(C(=O)NCCNC(=O)c2cnccn2)c1	0	-5	2	0	-1
CCOc1ccc2c(ccc(/C=C/c3cc(C)c4cccnc4c3O)[n+]2C)c1	-21	52*	-67	76*	9
N#Cc1cc2c(nc1SCC(=O)Nc1sc3c(c1C#N)CCC3)CCC2	6	6	-1	1	-1
O=C(N/N=C/c1ccc([N+](=O)[O-])o1)c1cn(-c2ccccc2)nc1-c1ccc(Cl)cc1	50*	-3	8	0	2
O=C1/C(=C\c2ccco2)SC(=S)N1Cc1ccccc1	2	-2	-2	6	2
CCCc1cc(=O)n2[nH]c(NCc3ccc(OC)c(OC)c3)nc2n1	-5	-9	0	1	-2
Nc1nn(-c2cccc(F)n2)cc1-c1ccccc1	2	-3	47*	1	-1
CC(=O)C(=Nc1ccccc1Cl)NNc1ccc(Cl)cc1	-7	-7	-14	2	1
Cc1cc(-c2cc(NC=O)c3ncc(-c4cccc(C(=O)NCCN(C)C)c4)n3c2)cc(C)c1O	-4	x	48*	-13	6
N#C/C(=C/c1cccn1-c1cccc(C(=O)O)c1)c1ccc(Cl)cc1	80*	33	-6	8	6
